Shown are actives, neighbours in structure and some others; about 0.77% of the full set was active somewhere.
bIAP act: bovine intestinal alkaline phosphatase activators, primary screen, biochemical, bovine IAP, CDP-star luminescence; activation factor at 20 µM; alkaline phosphatase, intestinal [Bos taurus]; purified bovine IAP, 30 min; hits give high values; fold of DMSO-control signal, blank-subtracted; AID 1016, 2008; hit rate 0.17% among 200,000;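 active means activation factor of 2 or more at 20 µM, a signal rise over negative controls twice the positive control's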
mIAP activ: activators of mouse IAP, primary screen, biochemical, luminescence, uHTS. intestinal alkaline phosphatase [Mus musculus]. muIAP, CDP-Star luminescence, 30 min; hits give high values; 1 = vehicle-only enzyme signal, 0 = enzyme-free wells. activation factor at 10 µM. hit rate 0.24% among 330,000. AID 2805, 2010;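 active means activation factor of at least 2 at 20 µM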
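System: Mouse IAP enzyme | Also added: CDP-Star substrate | Dosing: Compounds dispensed in DMSO | Schedule: 30 min enzyme-substrate-compound incubation at room temperature | Technique: Chemiluminescence readout | Control set: DMSO-only wells and no-enzyme negative control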
mIAP inh: inhibitors of mouse IAP, primary screen, biochemical, luminescence, uHTS | intestinal alkaline phosphatase [Mus musculus] | purified mouse IAP, CDP-Star luminescence, 30 min | inhibition, % at 10 µM | hit rate 0.2% among 330,000 | AID 2806, 2010;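 active means inhibition of at least 40% at 10 µM in the primary screen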;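 further: plate controls were DMSO with enzyme for no effect and no enzyme wells for full effect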
bIAP inhibitor: bovine intestinal alkaline phosphatase inhibitors, primary screen, selectivity assay for TNAP inhibitor project, biochemical, bovine IAP, CDP-star luminescence; alkaline phosphatase, intestinal [Bos taurus]; purified bovine IAP, 30 min; inhibition, % at 20 µM; 190,000 tested, under 10 active; AID 1019, 2008;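 active means over 50% inhibition of intestinal alkaline phosphatase at 20 µM in the single-dose screen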
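Incubation: 30 min reaction at room temperature / Material: purified bovine intestinal alkaline phosphatase (IAP) enzyme / Input: enzyme at 1/65,000,000 dilution / Dosing: 20 µM single dose / Signal: CDP-star luminescence signal / Reagent: CDP-star chemiluminescent phosphatase substrate, 30 µM final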
hIAP inh: human IAP inhibitors, primary screen, biochemical, luminescence, uHTS. AID 2544, 2010. inhibition, % at 10 µM. purified IAP, CDP-Star luminescence, 30 min. Intestinal-type alkaline phosphatase (Homo sapiens), P09923. hit rate 0.12% among 330,000;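 active means inhibition reaching a set limit with compound at 10 µM in the primary screen, cut at about 35% in these data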;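 further: plate controls were DMSO wells with enzyme for no effect and no-enzyme buffer wells for full effect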
Target sequence (P09923 whole entry, looked up): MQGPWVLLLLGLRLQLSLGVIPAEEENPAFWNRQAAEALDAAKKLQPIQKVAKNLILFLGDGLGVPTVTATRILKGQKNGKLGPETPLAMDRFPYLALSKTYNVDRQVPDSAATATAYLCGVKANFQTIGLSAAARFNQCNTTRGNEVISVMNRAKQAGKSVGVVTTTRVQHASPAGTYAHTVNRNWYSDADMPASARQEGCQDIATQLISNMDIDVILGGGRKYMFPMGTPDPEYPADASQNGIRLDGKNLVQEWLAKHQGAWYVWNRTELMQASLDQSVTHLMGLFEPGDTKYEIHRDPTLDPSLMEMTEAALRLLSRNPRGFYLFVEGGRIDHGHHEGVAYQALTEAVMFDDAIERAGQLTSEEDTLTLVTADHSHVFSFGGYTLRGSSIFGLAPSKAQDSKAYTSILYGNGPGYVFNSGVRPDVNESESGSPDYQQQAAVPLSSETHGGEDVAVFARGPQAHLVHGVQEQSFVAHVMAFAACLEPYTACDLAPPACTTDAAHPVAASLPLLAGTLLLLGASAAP
hIAP activ: human IAP activators, primary screen, biochemical, luminescence, uHTS. purified human IAP, CDP-Star luminescence, 30 min; hits give high values; 1 = vehicle-only enzyme, 0 = enzyme-free background. Intestinal-type alkaline phosphatase (Homo sapiens), P09923. hit rate 0.16% among 330,000. activation factor at 10 µM;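 active means activation factor of the enzyme at least 2-fold when tested at 20 µM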
* = called active by the depositor; i = inactive; · = no result given.

SMILES	bIAP act	mIAP activ	mIAP inh	bIAP inhibitor	hIAP inh	hIAP activ
Oc1cc(O)cc(/C=C/c2ccc(O)c(O)c2)c1	·	0.22	78*	·	6	0.94
O=C(NC(=S)Nc1ccccc1N1CCCC1)c1ccccc1Br	·	0.67	34	·	-13	1.1
O=S(=O)(c1ccc(N2CCC(c3ccc(Cl)cc3)=N2)cc1)N(CCO)CCO	2.7*	2.2*	-120	-168	-6	1.1
Cc1ccc(NC(=O)CN(C)C(=O)COc2ccc(C(=O)c3ccc(F)cc3)cc2)cc1	0.9	0.94	6	6	6	0.94
CC(=O)N/N=C/c1cc(C)n(-c2ccc(Br)cc2)c1C	1.2	1.1	-10	-16	-14	1.1
CC(C)COc1ccc(CSCCNC(=S)Nc2ccccc2)cc1	0.6	2.4*	-144	43	-3	1
c1ccc(CNc2c3c(nc4ncnn24)CCCC3)nc1	4.8*	0.94	6	-378	16	0.84
S=c1[nH]nc(-c2cc(-c3ccccc3)n[nH]2)n1/N=C/c1c(Cl)cccc1Cl	·	0.92	8	·	-67	1.7
Cc1cc(=O)[nH]c(N/N=C/c2ccc(OC(=O)c3ccco3)cc2)n1	1	1	-2	-1	23	0.77
Nc1nnnn1/N=C/c1ccco1	1	0.94	6	2	-4	1
C[C@H](CO)N1C[C@H](C)[C@@H](CN(C)C(=O)Nc2ccccc2)Oc2ccc(NC(=O)NC3CCCCC3)cc2C1=O	·	2.1*	-108	·	-1	1
Nn1c(-c2ccccc2Cl)nnc1-c1ccccc1Cl	2.6*	1	-1	-157	5	0.95
O=C(Nc1ccc(F)cc1F)Nc1ccc(F)cc1F	1	1.1	-9	-2	-16	1.2
CCCn1c(C(O)c2ccc(C)cc2)nc2ccccc21 (centres undefined)	·	0.92	8	·	-21	1.2
COc1ccc(CCNC(=S)NCc2ccc(Cl)c(Cl)c2)cc1OC	1.1	2*	-104	-6	-17	1.2
COc1ccc(NC(=S)NCc2ccc3c(c2)OCO3)cc1	0.7	1.1	-6	27	5	0.95
CCCCNC(=O)CSc1nc2cc3c(cc2c(=O)n1CCC(=O)NCCc1ccc(OC)c(OC)c1)OCO3	2*	1.5	-54	-101	-34	1.3
C[C@H](CO)N1C[C@H](C)[C@@H](CN(C)S(=O)(=O)c2ccccc2)Oc2ccc(NC(=O)Nc3ccc4c(c3)OCO4)cc2C1=O	·	2.6*	-159	·	-2	1
C=CCn1c(=O)/c(=C/c2ccc(C)o2)s/c1=C(/C#N)C(=O)c1ccccc1	0.8	0.58	42*	19	19	0.81
O=C1CC[C@@]23CCCN2C(=O)CCCC3C1 (some centres undefined)	·	1.1	-5	·	·	·
CC(=O)Nc1cccc(N(C)S(C)(=O)=O)c1	0.9	1.1	-6	8	-16	1.2
CN1CCC(=NNC(=O)C(=O)NC(C)(C)C)CC1	3.8*	0.91	9	-276	4	0.96
O=C(CC1Nc2cccc3cccc(c23)NC1=O)Nc1ccccc1 (centres undefined)	1.1	0.63	37	-8	-9	1.1
CN(C)c1ccc(N2C(=O)CSC2=S)cc1	0.9	0.53	47*	8	10	0.9
COc1ccc(N(CC(=O)NCc2ccc3c(c2)OCO3)C(=O)c2csnn2)cc1	·	1.2	-16	·	0	1
SMILES	bIAP act	mIAP activ	mIAP inh	bIAP inhibitor	hIAP inh	hIAP activ
CCOC(=O)c1cccc(NC(=S)NCc2ccc(C)cc2)c1	0.9	2.4*	-143	7	-17	1.2
CC1(C)Oc2ccc3ccc(=O)oc3c2/C(=C/Nc2ccccc2)C1=O	0.8	0.59	41*	16	4	0.96
COc1cccc(NCc2cc3c(C(C)(C)C)nn(-c4ccccc4)c3[nH]c2=O)c1	3.8*	1.1	-8	-280	-3	1
COC(=O)c1ccc(NC(=S)NC2CC3CCC2C3)cc1 (centres undefined)	1.2	3*	-202	-16	-15	1.1
c1ccc(-c2c(-c3ccccc3)n(Cc3ccco3)c3ncnc(NCCCn4ccnc4)c23)cc1	49*	1.1	-7	i	3	0.97
C#CCOCCOCCOCCNc1nc(N2CCN(C(=O)[C@H](Cc3cc4ccccc4[nH]3)n3cc([C@@H](N)C(C)CC)nn3)CC2)nc(N2CCN(C(=O)[C@H](Cc3cc4ccccc4[nH]3)n3cc([C@@H](N)CC(C)C)nn3)CC2)n1 (some centres undefined)	5.4*	1.4	-44	-442	13	0.87
Cc1ccc(SCC(=O)NC(=O)c2ccccc2Br)c(C)c1	·	0.97	3	·	-22	1.2
CCCCNC(=S)Nc1ccc(Oc2ccccc2)cc1	0.8	2.3*	-135	23	-10	1.1
S=C(NCc1cccs1)Nc1cc(Cl)cc(Cl)c1	·	4*	-300	·	-10	1.1
C[C@@H](C(=O)Nc1ccc2ccccc2c1)[C@H]1C[C@]1(C)[C@H](NC(=O)c1cccnc1)c1ccccc1	0.8	1.8	-81	18	13	0.87
COc1cc(OC)cc(C(=O)NC2CCN(Cc3nnnn3Cc3ccc(F)cc3)CC2)c1	1	1	0	5	-10	1.1
CCc1ccc(C(C)NC(=S)NCc2ccc(F)cc2)cc1 (centres undefined)	·	2.1*	-109	·	-41	1.4
CN(C)S(=O)(=O)c1cccc(-c2nn(-c3ccccc3)cc2/C=C2\SC(=S)NC2=O)c1	2.1*	·	·	-108	·	·
Cc1noc(-c2ccccc2)c1NC(=O)Nc1ccc(Cl)cc1	·	3.1*	-206	·	-10	1.1
Cc1ccc(C(=O)c2cn[nH]c2-c2cc(Cl)ccc2O)cc1	1.5	0.97	3	-51	-7	1.1
CCCCC(CC)CNC(=O)C(Cc1ccccc1)NS(=O)(=O)c1ccc2c(c1)CCC(=O)N2 (centres undefined)	0.8	2.2*	-120	16	-15	1.2
COc1ccccc1NC(=O)COc1coc(CN2CCN(c3ccccc3)CC2)cc1=O	·	1	-3	·	-10	1.1
COc1ccccc1Nc1nc(-c2cccs2)cs1	0.8	0.57	43*	20	5	0.95
COc1ccc(N2CCN(C3CCCN(C(=O)C4=C(C)OCCO4)C3)CC2)cc1 (centres undefined)	·	1	-2	·	-9	1.1
